From ChEMBL document CHEMBL1147806, “Structure-activity relationship studies on UK-2A, a novel antifungal antibiotic from Streptomyces sp. 517-02. Part 5: Roles of the 9-membered dilactone-ring moiety in respiratory inhibition” (2006)
Converted amounts (≈) assume the structure as drawn.

What was measured:
Bos taurus = species on record: Bos taurus; assay: Respiratory inhibition in bovine heart submitochondrial particles; assay type: functional
Method in brief: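 Bovine heart submitochondrial particles prepared by the Matsuno-Yagi and Hatefi method; uncoupler-stimulated respiration with 10 mM succinate as substrate, oxygen consumption followed by oxygen electrode at 25 °C.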

Rhodotorula mucilaginosa = assay: Antifungal activity against Rhodotorula mucilaginosa IFO 0001; assay type: functional
Method in brief: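 Compounds dissolved in DMF; MIC by serial 2-fold agar dilution on Sabouraud dextrose agar, read after 48 h cultivation at 25 °C.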

SMILES | MIC (Rhodotorula mucilaginosa) [µg/mL] | pI50 (Bos taurus)
CCCC[C@H]1C(=O)O[C@H](C)[C@H](NC(=O)c2cccc(NC=O)c2O)C(=O)O[C@@H](C)[C@@H]1OC(=O)CC(C)C [ANTIMYCIN A3] | 0.39 (≈ 0.749 µM) | 7.4
CCCCCCOC(=O)C[C@H](NC(=O)c1cc(O)c(OC)c(OC)c1O)C(=O)OCCCCCC | 100 (≈ 201 µM) | 5
COc1ccnc(C(=O)N[C@H]2COC(=O)[C@H](Cc3ccccc3)[C@@H](OC(=O)C(C)C)[C@H](C)OC2=O)c1O | < 0.1 | 6
CCCCCCCCOC(=O)CC[C@H](NC(=O)c1nccc(OC)c1O)C(=O)OCCCCCCCC | > 100 | 5.7
CCCCCCCOC(=O)CC[C@H](NC(=O)c1nccc(OC)c1O)C(=O)OCCCCCCC | 50 (≈ 101 µM) | –
CCCCCCOC(=O)CC[C@H](NC(=O)c1cccc(NC=O)c1O)C(=O)OCCCCCC | > 100 | 7.1

More lines, main results first:

MIC (Rhodotorula mucilaginosa) [µg/mL] | SMILES | pI50 (Bos taurus)
100 (≈ 221 µM) | CCCCCCOC(=O)C[C@H](NC(=O)c1nccc(OC)c1O)C(=O)OCCCCCC | –
> 100 | CCCCCCOC(=O)C[C@H](NC(=O)c1ccc(OC)c(OC)c1O)C(=O)OCCCCCC | 4.9
12.5 (≈ 28.5 µM) | CCCCCOC(=O)CC[C@H](NC(=O)c1nccc(OC)c1O)C(=O)OCCCCC | –
3.13 (≈ 6.71 µM) | CCCCCCOC(=O)CC[C@H](NC(=O)c1nccc(OC)c1O)C(=O)OCCCCCC | 6
100 (≈ 214 µM) | CCCCCCOC(=O)CC[C@@H](NC(=O)c1nccc(OC)c1O)C(=O)OCCCCCC | –
